Measured values: ChEMBL document CHEMBL2086252, “Syntheses and evaluation of anticonvulsant activity of novel branched alkyl carbamates” (J Med Chem, 2012)
Activity calls are given as the source filed them. No cut-off for these calls is given here.

Legend:
Rattus norvegicus [1] = assay: Anticonvulsant activity in Sprague-Dawley albino rat assessed as protection against maximal electroshock-induced seizures at 30 mg/kg, po after 4 hrs; type: functional, organism-based; set-up: dose 30 mg/kg
Method in brief: (§1)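 Rats dosed orally. Anti-MES protection was scored as animals protected over animals tested at each time after dosing. Neurotoxicity was scored as motor impairment or sedation, as animals affected over animals tested.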

Mus musculus [2] = assay: Anticonvulsant activity in albino CF1 mouse assessed as protection against subcutaneous metrazol-induced seizures at 100 mg/kg, ip after 4 hrs; type: functional, organism-based; set-up: dose 100 mg/kg
Method in brief: (§2)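 Mice dosed ip at 30, 100 or 300 mg/kg, then tested 0.5 h and 4 h after administration in the MES or scMet test. Protection was recorded as animals protected over animals tested. Neurotoxicity was recorded as motor impairment or sedation, as animals affected over animals tested.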

Mus musculus [3] = assay: Anticonvulsant activity in albino CF1 mouse assessed as protection against subcutaneous metrazol-induced seizures at 300 mg/kg, ip after 0.5 hrs; type: functional, organism-based; set-up: dose 300 mg/kg; method in brief: as §2
Rattus norvegicus [4] = assay: Neurotoxicity in pilocarpine-induced status epilepticus Sprague-Dawley albino rat model assessed as minimal motor impairment at 300 mg/kg, ip after 4 hrs by rotarod test; type: toxicity, organism-based; set-up: dose 300 mg/kg, route intraperitoneal; conditions: in vivo
Method in brief: (§3)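 Rat pilocarpine status epilepticus model: test carbamate given at 0 or 30 min after the first observed Racine stage 3 motor seizure, which marks SE onset. Neurotoxicity was scored within the same model.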

Rattus norvegicus [5] = assay: Neurotoxicity in pilocarpine-induced status epilepticus Sprague-Dawley albino rat model assessed as minimal motor impairment at 30 mg/kg, ip after 0.25 hr by rotarod test; type: toxicity, organism-based; set-up: dose 30 mg/kg, route intraperitoneal; conditions: in vivo; method in brief: as §3
Rattus norvegicus [6] = assay: Neurotoxicity in pilocarpine-induced status epilepticus Sprague-Dawley albino rat model assessed as minimal motor impairment at 300 mg/kg, ip after 2 hrs by rotarod test; type: toxicity, organism-based; set-up: dose 300 mg/kg, route intraperitoneal; conditions: in vivo; method in brief: as §3
Rattus norvegicus [7] = assay: Neurotoxicity in pilocarpine-induced status epilepticus Sprague-Dawley albino rat model assessed as minimal motor impairment at 30 mg/kg, ip after 2 hrs by rotarod test; type: toxicity, organism-based; set-up: dose 30 mg/kg, route intraperitoneal; conditions: in vivo; method in brief: as §3
Mus musculus [8] = assay: Anticonvulsant activity in albino CF1 mouse assessed as protection against maximal electroshock-induced seizures at 30 mg/kg, ip after 4 hrs; type: functional, organism-based; set-up: dose 30 mg/kg; method in brief: as §2
Rattus norvegicus [9] = assay: Neurotoxicity in pilocarpine-induced status epilepticus Sprague-Dawley albino rat model assessed as minimal motor impairment at 100 mg/kg, ip after 0.5 hrs by rotarod test; type: toxicity, organism-based; set-up: dose 100 mg/kg, route intraperitoneal; conditions: in vivo
Mus musculus [10] = assay: Neurotoxicity in albino CF1 mouse assessed as minimal motor impairment at 30 mg/kg, ip after 0.5 hrs by rotarod test; type: toxicity, organism-based; set-up: dose 30 mg/kg, route intraperitoneal; conditions: in vivo; method in brief: as §2
Mus musculus [11] = assay: Neurotoxicity in albino CF1 mouse assessed as minimal motor impairment at 300 mg/kg, ip after 4 hrs by rotarod test; type: toxicity, organism-based; set-up: dose 300 mg/kg, route intraperitoneal; conditions: in vivo; method in brief: as §2
Mus musculus [12] = assay: Anticonvulsant activity in albino CF1 mouse assessed as protection against maximal electroshock-induced seizures at 300 mg/kg, ip after 0.5 hrs; type: functional, organism-based; set-up: dose 300 mg/kg; method in brief: as §2
Mus musculus [13] = assay: Anticonvulsant activity in albino CF1 mouse assessed as protection against subcutaneous metrazol-induced seizures at 30 mg/kg, ip after 4 hrs; type: functional, organism-based; set-up: dose 30 mg/kg; method in brief: as §2
Rattus norvegicus [14] = assay: Neurotoxicity in pilocarpine-induced status epilepticus Sprague-Dawley albino rat model assessed as minimal motor impairment at 30 mg/kg, ip after 1 hr by rotarod test; type: toxicity, organism-based; set-up: dose 30 mg/kg, route intraperitoneal; conditions: in vivo; method in brief: as §3
Rattus norvegicus [15] = assay: Neurotoxicity in pilocarpine-induced status epilepticus Sprague-Dawley albino rat model assessed as minimal motor impairment at 100 mg/kg, ip after 1 hr by rotarod test; type: toxicity, organism-based; set-up: dose 100 mg/kg, route intraperitoneal; conditions: in vivo
Rattus norvegicus [16] = assay: Neurotoxicity in pilocarpine-induced status epilepticus Sprague-Dawley albino rat model assessed as minimal motor impairment at 100 mg/kg, ip after 2 hrs by rotarod test; type: toxicity, organism-based; set-up: dose 100 mg/kg, route intraperitoneal; conditions: in vivo
Rattus norvegicus [17] = assay: Neurotoxicity in Sprague-Dawley albino rat assessed as minimal motor impairment at 30 mg/kg, po by rotarod test; type: toxicity, organism-based; set-up: dose 30 mg/kg, route oral; conditions: in vivo; method in brief: as §1
Rattus norvegicus [18] = assay: Anticonvulsant activity in Sprague-Dawley albino rat assessed as protection against maximal electroshock-induced seizures at 30 mg/kg, po after 2 hrs; type: functional, organism-based; set-up: dose 30 mg/kg; method in brief: as §1
Mus musculus [19] = assay: Anticonvulsant activity in albino CF1 mouse assessed as protection against subcutaneous metrazol-induced seizures at 30 mg/kg, ip after 0.5 hrs; type: functional, organism-based; set-up: dose 30 mg/kg; method in brief: as §2
Rattus norvegicus [20] = assay: Neurotoxicity in pilocarpine-induced status epilepticus Sprague-Dawley albino rat model assessed as minimal motor impairment at 300 mg/kg, ip after 1 hr by rotarod test; type: toxicity, organism-based; set-up: dose 300 mg/kg, route intraperitoneal; conditions: in vivo; method in brief: as §3
Rattus norvegicus [21] = assay: Neurotoxicity in pilocarpine-induced status epilepticus Sprague-Dawley albino rat model assessed as minimal motor impairment at 30 mg/kg, ip after 4 hrs by rotarod test; type: toxicity, organism-based; set-up: dose 30 mg/kg, route intraperitoneal; conditions: in vivo; method in brief: as §3
Rattus norvegicus [22] = assay: Neurotoxicity in pilocarpine-induced status epilepticus Sprague-Dawley albino rat model assessed as minimal motor impairment at 300 mg/kg, ip after 0.5 hrs by rotarod test; type: toxicity, organism-based; set-up: dose 300 mg/kg, route intraperitoneal; conditions: in vivo; method in brief: as §3
Rattus norvegicus [23] = assay: Neurotoxicity in pilocarpine-induced status epilepticus Sprague-Dawley albino rat model assessed as minimal motor impairment at 100 mg/kg, ip after 4 hrs by rotarod test; type: toxicity, organism-based; set-up: dose 100 mg/kg, route intraperitoneal; conditions: in vivo
Rattus norvegicus [24] = assay: Neurotoxicity in pilocarpine-induced status epilepticus Sprague-Dawley albino rat model assessed as minimal motor impairment at 100 mg/kg, ip after 0.25 hr by rotarod test; type: toxicity, organism-based; set-up: dose 100 mg/kg, route intraperitoneal; conditions: in vivo
Rattus norvegicus [25] = assay: Anticonvulsant activity in Sprague-Dawley albino rat assessed as protection against maximal electroshock-induced seizures at 30 mg/kg, po after 15 mins; type: functional, organism-based; set-up: dose 30 mg/kg; method in brief: as §1
Mus musculus [26] = assay: Anticonvulsant activity in albino CF1 mouse assessed as protection against maximal electroshock-induced seizures at 300 mg/kg, ip after 4 hrs; type: functional, organism-based; set-up: dose 300 mg/kg; method in brief: as §2
Mus musculus [27] = assay: Anticonvulsant activity in albino CF1 mouse assessed as protection against maximal electroshock-induced seizures at 30 mg/kg, ip after 0.5 hrs; type: functional, organism-based; set-up: dose 30 mg/kg; method in brief: as §2
Mus musculus [28] = assay: Anticonvulsant activity in albino CF1 mouse assessed as protection against subcutaneous metrazol-induced seizures at 300 mg/kg, ip after 4 hrs; type: functional, organism-based; set-up: dose 300 mg/kg; method in brief: as §2
Rattus norvegicus [29] = assay: Anticonvulsant activity in Sprague-Dawley albino rat assessed as protection against maximal electroshock-induced seizures at 30 mg/kg, po after 30 mins; type: functional, organism-based; set-up: dose 30 mg/kg; method in brief: as §1
Mus musculus [30] = assay: Anticonvulsant activity in albino CF1 mouse assessed as protection against subcutaneous metrazol-induced seizures at 100 mg/kg, ip after 0.5 hrs; type: functional, organism-based; set-up: dose 100 mg/kg; method in brief: as §2
Rattus norvegicus [31] = assay: Anticonvulsant activity in Sprague-Dawley albino rat assessed as protection against maximal electroshock-induced seizures at 30 mg/kg, po after 1 hr; type: functional, organism-based; set-up: dose 30 mg/kg; method in brief: as §1
Rattus norvegicus [32] = assay: Neurotoxicity in pilocarpine-induced status epilepticus Sprague-Dawley albino rat model assessed as minimal motor impairment at 300 mg/kg, ip after 0.25 hr by rotarod test; type: toxicity, organism-based; set-up: dose 300 mg/kg, route intraperitoneal; conditions: in vivo; method in brief: as §3
Rattus norvegicus [33] = assay: Neurotoxicity in pilocarpine-induced status epilepticus Sprague-Dawley albino rat model assessed as minimal motor impairment at 30 mg/kg, ip after 0.5 hrs by rotarod test; type: toxicity, organism-based; set-up: dose 30 mg/kg, route intraperitoneal; conditions: in vivo; method in brief: as §3
Mus musculus [34] = assay: Anticonvulsant activity in albino CF1 mouse assessed as protection against maximal electroshock-induced seizures at 100 mg/kg, ip after 4 hrs; type: functional, organism-based; set-up: dose 100 mg/kg; method in brief: as §2
Mus musculus [35] = assay: Neurotoxicity in albino CF1 mouse assessed as minimal motor impairment at 300 mg/kg, ip after 0.5 hrs by rotarod test; type: toxicity, organism-based; set-up: dose 300 mg/kg, route intraperitoneal; conditions: in vivo; method in brief: as §2
Mus musculus [36] = assay: Anticonvulsant activity in albino CF1 mouse assessed as protection against maximal electroshock-induced seizures at 100 mg/kg, ip after 0.5 hrs; type: functional, organism-based; set-up: dose 100 mg/kg; method in brief: as §2
Mus musculus [37] = assay: Neurotoxicity in albino CF1 mouse assessed as minimal motor impairment at 30 mg/kg, ip after 4 hrs by rotarod test; type: toxicity, organism-based; set-up: dose 30 mg/kg, route intraperitoneal; conditions: in vivo; method in brief: as §2
Mus musculus [38] = assay: Neurotoxicity in albino CF1 mouse assessed as minimal motor impairment at 100 mg/kg, ip after 0.5 hrs by rotarod test; type: toxicity, organism-based; set-up: dose 100 mg/kg, route intraperitoneal; conditions: in vivo; method in brief: as §2
Mus musculus [39] = assay: Neurotoxicity in albino CF1 mouse assessed as minimal motor impairment at 100 mg/kg, ip after 4 hrs by rotarod test; type: toxicity, organism-based; set-up: dose 100 mg/kg, route intraperitoneal; conditions: in vivo; method in brief: as §2

Row | Compound | Activity (Rattus norvegicus [1]) | Activity (Mus musculus [2]) | Activity (Mus musculus [3]) | Activity (Rattus norvegicus [4]) | Activity (Rattus norvegicus [5]) | Activity (Rattus norvegicus [7]) | Activity (Mus musculus [8]) | Activity (Rattus norvegicus [9]) | Activity (Mus musculus [10]) | Activity (Mus musculus [11]) | Activity (Mus musculus [12]) | Activity (Mus musculus [13]) | Activity (Rattus norvegicus [14]) | Activity (Rattus norvegicus [16]) | Activity (Rattus norvegicus [17]) | Activity (Mus musculus [19]) | Activity (Rattus norvegicus [20]) | Activity (Rattus norvegicus [21]) | Activity (Rattus norvegicus [22]) | Activity (Rattus norvegicus [23]) | further results
1 | CCCC(CCC)COC(=O)NC | inactive | inactive | Active | Toxic | Non-toxic | Non-toxic | inactive | Toxic | Non-toxic | Non-toxic | Active | inactive | Non-toxic | Non-toxic | Non-toxic | inactive | Toxic | Non-toxic | Toxic | Non-toxic | Activity (Rattus norvegicus [6]): Toxic; Activity (Rattus norvegicus [15]): Toxic; Activity (Rattus norvegicus [18]): inactive; Activity (Rattus norvegicus [24]): Toxic; Activity (Rattus norvegicus [25]): inactive; Activity (Mus musculus [26]): Active; Activity (Mus musculus [27]): inactive; Activity (Mus musculus [28]): inactive; Activity (Rattus norvegicus [29]): inactive; Activity (Mus musculus [30]): inactive; Activity (Rattus norvegicus [31]): inactive; Activity (Rattus norvegicus [32]): Toxic; Activity (Rattus norvegicus [33]): Non-toxic; Activity (Mus musculus [34]): inactive
2 | CCC(COC(N)=O)CC(C)C (racemic) | inactive | inactive | Active | Non-toxic | Non-toxic | Non-toxic | inactive | Toxic | Non-toxic | Non-toxic | Active | inactive | Non-toxic | Non-toxic | Non-toxic | inactive | Toxic | Non-toxic | Toxic | Non-toxic | Activity (Mus musculus [35]): Toxic; Activity (Mus musculus [36]): inactive; Activity (Mus musculus [37]): Non-toxic; Activity (Mus musculus [38]): Non-toxic; Activity (Rattus norvegicus [24]): Toxic; Activity (Mus musculus [39]): Non-toxic; Activity (Rattus norvegicus [25]): inactive; Activity (Mus musculus [26]): inactive; Activity (Mus musculus [27]): inactive; Activity (Mus musculus [28]): inactive; Activity (Rattus norvegicus [29]): inactive; Activity (Mus musculus [30]): inactive; Activity (Rattus norvegicus [32]): Toxic; Activity (Rattus norvegicus [33]): Non-toxic; Activity (Mus musculus [34]): inactive
